Experimental data published in ChEMBL document CHEMBL4219238, “Design, synthesis, molecular modelling and in vitro cytotoxicity analysis of novel carbamate derivatives as inhibitors of Monoacylglycerol lipase” (Bioorg Med Chem, 2018).
The source made the active and inactive calls. The rule behind the calls is not given here.

Legend:
[1] = target: T1, Monoglyceride lipase (Homo sapiens) (UniProt Q99685); experiment: Inhibition of recombinant human MAGL assessed as residual activity at 10 uM using 7-HRA as substrate preincubated for 60 mins followed by substrate addition by fluorescence assay relative to control
T1 sequence (whole entry): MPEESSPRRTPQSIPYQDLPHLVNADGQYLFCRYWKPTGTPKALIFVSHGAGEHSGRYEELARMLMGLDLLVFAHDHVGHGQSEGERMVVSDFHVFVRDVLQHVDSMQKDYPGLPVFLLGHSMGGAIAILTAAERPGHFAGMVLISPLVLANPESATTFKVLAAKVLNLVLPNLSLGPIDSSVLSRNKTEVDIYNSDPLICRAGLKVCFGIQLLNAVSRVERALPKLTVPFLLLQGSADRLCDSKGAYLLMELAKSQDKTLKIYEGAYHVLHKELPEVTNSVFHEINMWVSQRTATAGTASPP
How it was run: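 Recombinant human MAGL (C-terminal His-tagged, E. coli), 25 ng/well, in 50 mM Tris-HCl pH 7.4, 1 mM EDTA, 10% DMSO final. Preincubated with inhibitor or DMSO 60 min at room temperature, then 5 μM 7-HRA (final) added. Resorufin fluorescence (ex 571/em 588 nm) converted via calibration curve. Rates from linear regression, no-enzyme background subtracted, normalised to no-inhibitor control. IC50 taken at 30 min by variable-slope sigmoid fit.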

B16-F10 [2] = experiment: Induction of apoptosis in mouse B16F10 cells assessed as early apoptotic cells at 10 uM after 48 hrs by Annexin V-FITC/propidium iodide staining based flow cytometry (reference value: 1.75%); type: functional
B16-F10 [3] = experiment: Induction of apoptosis in mouse B16F10 cells assessed as live cells at 10 uM after 48 hrs by Annexin V-FITC/propidium iodide staining based flow cytometry (reference value: 88.04%); type: functional
B16-F10 [4] = experiment: Induction of apoptosis in mouse B16F10 cells assessed as necrotic cells at 10 uM after 48 hrs by Annexin V-FITC/propidium iodide staining based flow cytometry (reference value: 2.62%); type: functional
B16-F10 [5] = experiment: Induction of apoptosis in mouse B16F10 cells assessed as late apoptotic cells at 10 uM after 48 hrs by Annexin V-FITC/propidium iodide staining based flow cytometry (reference value: 7.39%); type: functional
Monoglyceride lipase [6] = target: T2, Monoglyceride lipase (Homo sapiens, UniProt Q99685); experiment: Inhibition of recombinant human MAGL using 7-HRA as substrate preincubated for 60 mins followed by substrate addition by fluorescence assay
T2 sequence (Q99685 whole entry): T1 sequence (whole entry)

Monoglyceride lipase [7] = target: T3, Monoglyceride lipase (Mus musculus, UniProt O35678); experiment: Inhibition of MAGL in mouse B16-F10 cells using 7-HRA as substrate preincubated for 60 mins followed by substrate addition measured every 2.5 mins for 2 hrs by fluorescence assay; type: cell-based
T3 sequence (O35678 whole entry): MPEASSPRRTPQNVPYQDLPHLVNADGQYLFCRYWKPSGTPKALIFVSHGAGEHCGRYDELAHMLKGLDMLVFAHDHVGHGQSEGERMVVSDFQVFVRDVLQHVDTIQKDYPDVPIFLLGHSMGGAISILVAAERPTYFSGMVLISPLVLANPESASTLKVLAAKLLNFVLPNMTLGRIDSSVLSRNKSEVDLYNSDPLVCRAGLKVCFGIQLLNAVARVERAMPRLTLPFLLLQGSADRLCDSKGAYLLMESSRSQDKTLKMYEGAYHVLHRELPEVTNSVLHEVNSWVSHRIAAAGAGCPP

[8] = target: T1, Monoglyceride lipase (Homo sapiens); experiment: Inhibition of MAGL in human MCF7 cells at 10 uM using 7-HRA as substrate preincubated for 6 hrs followed by substrate addition by fluorescence assay; type: cell-based
How it was run: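 MCF7 cells cultured 6 h with 10 μM compound or DMSO, then lysed; MAGL activity measured on total cell lysate using the 7-HRA fluorogenic assay.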

[9] = target: T4, Monoglyceride lipase (Mus musculus) (UniProt O35678); experiment: Inhibition of MAGL in mouse B16-F10 intact cells at 10 uM using 7-HRA as substrate preincubated for 6 hrs followed by substrate addition by fluorescence assay; type: cell-based
T4 sequence (whole entry): T3 sequence (O35678 whole entry)
How it was run: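 Intact B16-F10 cells cultured 6 h with compound or DMSO, homogenised 30 min at 4 °C in lysis buffer and spun 1,500 × g 5 min. 1 μg lysate assayed with 10 μM 7-HRA (ex 571/em 588 nm); 5-min values reported; mean ± SEM, n = 3.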

B16-F10 [10] = experiment: Antiproliferative activity against mouse B16F10 cells at 10 uM after 48 hrs by Cyto Tracker red dye based flow cytometry; type: functional, cell-based
How it was run: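 B16-F10 cells (Iscove's medium, 10% heat-inactivated FBS, 37 °C, 5% CO2) exposed to compound or DMSO for 48 h, stained with CytoTrack Red 628/643 and analysed by flow cytometry. Proliferation index (average number of cells that an initial cell became) expressed as fold change over DMSO control; n = 3; one-way ANOVA with Tukey post-test.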

[11] = target: T5, Fatty-acid amide hydrolase 1 (Homo sapiens) (UniProt O00519); experiment: Inhibition of human FAAH at 10 uM using AAMCA as substrate preincubated for 1 hr followed by substrate addition measured after 30 mins by fluorescence assay relative to control
T5 sequence (whole entry): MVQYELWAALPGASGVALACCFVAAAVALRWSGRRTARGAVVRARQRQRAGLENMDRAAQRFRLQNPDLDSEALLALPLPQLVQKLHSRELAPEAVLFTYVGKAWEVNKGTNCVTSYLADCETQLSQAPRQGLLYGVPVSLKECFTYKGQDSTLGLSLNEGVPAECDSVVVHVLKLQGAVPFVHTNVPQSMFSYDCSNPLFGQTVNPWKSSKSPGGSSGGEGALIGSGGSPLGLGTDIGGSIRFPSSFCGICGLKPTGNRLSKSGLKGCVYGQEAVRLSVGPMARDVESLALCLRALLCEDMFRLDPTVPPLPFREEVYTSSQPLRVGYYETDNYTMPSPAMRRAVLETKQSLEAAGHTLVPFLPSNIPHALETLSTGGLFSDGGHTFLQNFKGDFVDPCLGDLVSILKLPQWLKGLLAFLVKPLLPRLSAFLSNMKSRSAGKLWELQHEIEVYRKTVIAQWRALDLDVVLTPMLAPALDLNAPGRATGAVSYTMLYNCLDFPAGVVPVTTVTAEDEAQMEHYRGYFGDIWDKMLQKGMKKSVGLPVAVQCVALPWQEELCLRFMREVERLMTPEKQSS
How it was run: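 Recombinant human FAAH (C-terminal His-tagged, Sf21), 1 U/well, in 50 mM Tris-HCl, 1 mM EDTA, pH 9, preincubated 1 h at room temperature with 10 μM compound (final). AAMCA added to 20 μM final; fluorescence (ex 360/em 460 nm) read every 3 min for 30 min. Rate by linear regression, no-enzyme background subtracted, normalised to no-inhibitor control.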

MCF7 [12] = experiment: Induction of apoptosis in human MCF7 cells at 10 uM after 48 hrs by Annexin V-FITC/propidium iodide staining based flow cytometry; type: functional, cell-based
How it was run: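 HEK293T (DMEM with 10% FBS) or MCF7 (DMEM/Ham's F-12 1:1, 10% FBS) cells treated 48 h with 10 μM compound or DMSO. Staining with Alexa Fluor 488 annexin V plus 5 μg/ml PI in HEPES/NaCl/CaCl2 binding buffer; 10,000 cells per sample read by flow cytometry; n = 3, mean ± S.E.M.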

MCF7 [13] = experiment: Induction of apoptosis in human MCF7 cells at 20 uM after 48 hrs by Annexin V-FITC/propidium iodide staining based flow cytometry; type: functional, cell-based
How it was run: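 MCF7 cells grown in 50% DMEM high glucose / 50% Ham's F-12 with 10% heat-inactivated FBS at 37 °C, 5% CO2, then exposed 48 h to compound or DMSO vehicle. Cells stained with annexin V plus 5 µg/ml PI in HEPES/NaCl/CaCl2 binding buffer. Flow cytometry on 10,000 cells per sample. Apoptotic = AnnV+/PI− plus AnnV+/PI+. n=3, mean ± S.E.M.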

Monoglyceride lipase [14] = target: T3, Monoglyceride lipase; experiment: […] of MAGL in mouse B16-F10 cells using 7-HRA as substrate preincubated for 60 mins followed by substrate addition measured every 2.5 mins for 2 hrs by fluorescence assay; type: cell-based
MCF7 [15] = experiment: Induction of apoptosis in human MCF7 cells at 10 nM after 48 hrs by Annexin V-FITC/propidium iodide staining based flow cytometry; type: functional, cell-based

Q: Which results are given for `O=C(Nc1cccc(-c2ccc(C(F)(F)F)cc2)c1)OCc1ccccc1`?
A: Activity [1]: 82%; Activity (B16-F10 [2]): 9.89%; Activity (B16-F10 [3]): 64.51%; Activity (B16-F10 [4]): 2.96%; Activity (B16-F10 [5]): 22.65%; IC50 (Monoglyceride lipase [6]; read-out: IC50): 4.5 µM; IC50 (Monoglyceride lipase [7]; read-out: IC50): 9.41 µM; inhibition [8]: Active; inhibition [9]: Active; Activity (B16-F10 [10]): Active; inhibition [11]: 15%

Q: What does the source list for `O=C(Nc1cccc(-c2ccccc2)c1)OCCc1ccccc1`?
A: IC50 (Monoglyceride lipase [7]; read-out: IC50): 17.1 µM; Activity (B16-F10 [10]): inactive

Q: `CCCCCCCC/C=C\CCCCCCCC(=O)NCC` was tested. Which Activity (MCF7 [12]) did it give?
A: inactive

Q: And the inhibition [11]?
A: 99%

Q: With `O=C(Nc1cccc(-c2ccccc2)c1)OC1CCCCC1` as the compound, how does the Activity [1] read?
A: 66%

Q: What about the Activity (B16-F10 [2]) of the same compound?
A: 1.43%

Q: What about the Activity (B16-F10 [3]) of the same compound?
A: 79.55%

Q: What about the Activity (B16-F10 [4]) of the same compound?
A: 5.48%

Q: What about the Activity (B16-F10 [5]) of the same compound?
A: 13.54%

Q: What about the IC50 (Monoglyceride lipase [6]; read-out: IC50) of the same compound?
A: 9.1 µM

Q: What about the IC50 (Monoglyceride lipase [7]; read-out: IC50) of the same compound?
A: 19.8 µM

Q: And the Activity (B16-F10 [10])?
A: inactive

Q: What does the source list for `O=C(Nc1cccc(-c2ccccc2)c1)OCc1ccco1`?
A: IC50 (Monoglyceride lipase [6]): Nd(Insoluble); IC50 (Monoglyceride lipase [7]; b16-f10): Nd(Insoluble)

Q: For `O=C(Nc1cccc(-c2ccc(F)cc2)c1)OCc1ccccc1`, which IC50 (Monoglyceride lipase [7]; read-out: IC50) is on record?
A: 15.6 µM

Q: And the Activity (B16-F10 [10])?
A: inactive

Q: `O=C(Oc1ccc([N+](=O)[O-])cc1)N1CCC(C(O)(c2ccc3c(c2)OCO3)c2ccc3c(c2)OCO3)CC1` was tested. Which Activity (MCF7 [13]) did it give?
A: Active

Q: Which EC50 (Monoglyceride lipase [14]) does the source give for `O=C(Nc1cccc(-c2ccccc2)c1)Nc1cccc(-c2ccccc2)c1` here?
A: 5.76 µM

Q: With `COc1ccc(-c2ccc(-c3cn(C(=O)N4CCCCC4c4ccccc4)nn3)cc2)cc1` (configuration not stated) as the compound, how does the Activity (MCF7 [15]) read?
A: inactive

Q: Which IC50 (Monoglyceride lipase [7]; read-out: IC50) does the source give for `O=C(Nc1cccc(-c2ccc(F)cc2)c1)OCC1CCCCC1` here?
A: 26.7 µM

Q: And the Activity (B16-F10 [10])?
A: inactive

Q: `O=C(Nc1cccc(-c2ccc(C(F)(F)F)cc2)c1)OCC1CCCCC1` was tested. Which IC50 (Monoglyceride lipase [7]; read-out: IC50) did it give?
A: 17.4 µM

Q: And the Activity (B16-F10 [10])?
A: inactive

Q: With `O=C(Nc1cccc(-c2ccccc2)c1)OCc1ccccc1` as the compound, how does the IC50 (Monoglyceride lipase [6]; read-out: IC50) read?
A: 11.1 µM

Q: What about the IC50 (Monoglyceride lipase [7]; read-out: IC50) of the same compound?
A: 16.5 µM

Q: And the Activity (B16-F10 [10])?
A: inactive
